Results from ChEMBL document CHEMBL4043246, “Discovery of novel [1,2,4]triazolo[4,3-a]quinoxaline aminophenyl derivatives as BET inhibitors for cancer treatment” (Bioorg Med Chem Lett, 2017).

Experiments:
[1] = Cell cycle arrest in human TY82 cells assessed as accumulation at sub-G1 phase at 3 uM after 24 hrs by DAPI staining based assay (reference value: 6%); assay type: functional
[2] = Stability in human liver microsomes assessed as parent compound remaining after 30 mins; assay type: ADME, microsome; details: read-out: Stability
Outline: (§1)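 Incubated in vitro with mouse, rat or human liver microsomes for 30 minutes. Result expressed as percent of parent compound remaining.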

[3] = target: Bromodomain-containing protein 9 (Homo sapiens) (UniProt Q9H8M2); assay: Inhibition of human partial length BRD9 (R130 to V259 residues) expressed in bacterial expression system assessed as residual activity at 500 nM relative to control by BROMOscan assay
[4] = Cell cycle arrest in human TY82 cells assessed as accumulation at S phase at 1 uM after 24 hrs by DAPI staining based assay (reference value: 11%); assay type: functional
[5] = test system: Rattus norvegicus; assay: Tmax in rat at 20 mg/kg, po; assay type: ADME, organism-based; details: in vivo
Outline: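 Rat pharmacokinetics after a single intravenous dose of 2 mg/kg or oral doses of 5 mg/kg and 20 mg/kg. Reported parameters are Tmax, Cmax, T1/2, AUCt, AUC∞, CL, Vss and F(%). CL, Vss and F come from the intravenous/oral 2 and 5 mg/kg arms.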

[6] = target: Bromodomain-containing protein 3 (Homo sapiens) (UniProt Q15059); assay: Inhibition of human partial length BRD3 BD2 (G306 to P416 residues) expressed in bacterial expression system assessed as residual activity at 500 nM relative to control by BROMOscan assay
[7] = AUCt in rat at 20 mg/kg, po; assay type: ADME, organism-based; details: in vivo
Outline: (§2)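 Rat pharmacokinetics with single dosing, either intravenous at 2 mg/kg or oral at 5 or 20 mg/kg. AUC is reported both to the last time point (AUCt) and extrapolated to infinity, in ug.hr/mL.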

[8] = Cell cycle arrest in human TY82 cells assessed as accumulation at G2/M phase at 3 uM after 24 hrs by DAPI staining based assay (reference value: 9%); assay type: functional
[9] = Cell cycle arrest in human TY82 cells assessed as accumulation at S phase at 10 uM after 24 hrs by DAPI staining based assay (reference value: 11%); assay type: functional
[10] = target: E3 ubiquitin-protein ligase TRIM33 (Homo sapiens) (UniProt Q9UPN9); assay: Inhibition of human partial length TRIM33-phd-bromo (D882 to A1087 residues) expressed in bacterial expression system assessed as residual activity at 500 nM relative to control by BROMOscan assay
E3 ubiquitin-protein ligase TRIM33 (Homo sapiens), sequence (Q9UPN9 whole entry, the tested form may be a part): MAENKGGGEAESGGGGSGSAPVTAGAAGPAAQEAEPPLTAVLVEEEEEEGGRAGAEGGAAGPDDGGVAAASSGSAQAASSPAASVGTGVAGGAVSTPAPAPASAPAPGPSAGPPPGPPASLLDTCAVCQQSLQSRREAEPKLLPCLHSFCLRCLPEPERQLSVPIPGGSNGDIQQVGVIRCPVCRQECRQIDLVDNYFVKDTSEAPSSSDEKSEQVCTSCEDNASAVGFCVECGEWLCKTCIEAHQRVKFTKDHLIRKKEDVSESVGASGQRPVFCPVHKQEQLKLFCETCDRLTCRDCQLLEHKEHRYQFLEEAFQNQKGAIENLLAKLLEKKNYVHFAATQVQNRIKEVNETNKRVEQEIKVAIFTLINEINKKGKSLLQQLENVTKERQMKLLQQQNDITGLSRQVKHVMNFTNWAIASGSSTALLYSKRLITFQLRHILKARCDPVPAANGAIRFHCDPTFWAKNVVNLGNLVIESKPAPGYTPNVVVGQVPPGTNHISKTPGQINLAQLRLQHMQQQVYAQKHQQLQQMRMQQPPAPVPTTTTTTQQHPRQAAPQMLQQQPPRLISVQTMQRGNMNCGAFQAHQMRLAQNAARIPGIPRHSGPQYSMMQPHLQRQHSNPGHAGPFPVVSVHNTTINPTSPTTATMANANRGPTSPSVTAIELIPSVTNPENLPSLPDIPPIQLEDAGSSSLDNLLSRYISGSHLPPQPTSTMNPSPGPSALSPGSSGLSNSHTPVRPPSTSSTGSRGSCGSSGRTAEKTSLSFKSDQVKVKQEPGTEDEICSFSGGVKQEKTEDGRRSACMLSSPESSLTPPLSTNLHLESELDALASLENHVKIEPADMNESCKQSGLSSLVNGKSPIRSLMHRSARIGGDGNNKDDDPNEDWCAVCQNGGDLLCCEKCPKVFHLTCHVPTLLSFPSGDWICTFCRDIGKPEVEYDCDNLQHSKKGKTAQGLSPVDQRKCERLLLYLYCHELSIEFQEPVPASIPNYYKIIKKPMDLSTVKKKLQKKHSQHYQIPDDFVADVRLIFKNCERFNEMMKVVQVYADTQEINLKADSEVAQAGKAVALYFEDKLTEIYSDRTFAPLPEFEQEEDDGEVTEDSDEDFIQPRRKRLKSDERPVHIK

[11] = target: Bromodomain-containing protein 7 (Homo sapiens) (UniProt Q9NPI1); assay: Inhibition of human partial length BRD7 (L125 to R254 residues) expressed in mammalian expression system assessed as residual activity at 500 nM relative to control by BROMOscan assay
[12] = target: T1, Bromodomain-containing protein 4 (Homo sapiens, UniProt O60885); assay: Inhibition of BRD4 in human TY82 cells assessed as decrease in c-MYC expression level after 24 hrs by Western blot analysis; assay type: cell-based
Outline: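 Ty-82 cells at 70% confluency were treated with varying compound concentrations for 24 h. Samples were run on 12% SDS-PAGE and transferred to nitrocellulose. Membranes were blocked in PBS/1% BSA/0.1% Tween 20 for 1 h, probed with c-MYC antibodies, and detected by chemiluminescence.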

[13] = target: Transcription intermediary factor 1-alpha (Homo sapiens) (UniProt O15164); assay: Inhibition of human partial length TRIM24-phd-bromo (P790 to P977 residues) expressed in bacterial expression system assessed as residual activity at 500 nM relative to control by BROMOscan assay
[14] = target: Nucleosome-remodeling factor subunit BPTF (Homo sapiens) (UniProt Q12830); assay: Inhibition of human partial length FALZ (S2791 to H2911 residues) expressed in bacterial expression system assessed as residual activity at 500 nM relative to control by BROMOscan assay
[15] = test system: Rattus norvegicus; assay: Half life in rat at 20 mg/kg, po; assay type: ADME, organism-based; details: in vivo
Outline: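 Rat pharmacokinetics with single intravenous (2 mg/kg) or oral (5 or 20 mg/kg) dosing. Terminal half-life is reported in hours.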

[16] = target: T1, Bromodomain-containing protein 4; assay: Inhibition of human partial length BRD4 BD1 (N44 to E168 residues) expressed in bacterial expression system assessed as residual activity at 500 nM relative to control by BROMOscan assay
[17] = target: Peregrin (Homo sapiens) (UniProt P55201); assay: Inhibition of human partial length BRPF1 (E627 to G740 residues) expressed in bacterial expression system assessed as residual activity at 500 nM relative to control by BROMOscan assay
Peregrin (Homo sapiens), sequence (P55201 whole entry, the tested form may be a part): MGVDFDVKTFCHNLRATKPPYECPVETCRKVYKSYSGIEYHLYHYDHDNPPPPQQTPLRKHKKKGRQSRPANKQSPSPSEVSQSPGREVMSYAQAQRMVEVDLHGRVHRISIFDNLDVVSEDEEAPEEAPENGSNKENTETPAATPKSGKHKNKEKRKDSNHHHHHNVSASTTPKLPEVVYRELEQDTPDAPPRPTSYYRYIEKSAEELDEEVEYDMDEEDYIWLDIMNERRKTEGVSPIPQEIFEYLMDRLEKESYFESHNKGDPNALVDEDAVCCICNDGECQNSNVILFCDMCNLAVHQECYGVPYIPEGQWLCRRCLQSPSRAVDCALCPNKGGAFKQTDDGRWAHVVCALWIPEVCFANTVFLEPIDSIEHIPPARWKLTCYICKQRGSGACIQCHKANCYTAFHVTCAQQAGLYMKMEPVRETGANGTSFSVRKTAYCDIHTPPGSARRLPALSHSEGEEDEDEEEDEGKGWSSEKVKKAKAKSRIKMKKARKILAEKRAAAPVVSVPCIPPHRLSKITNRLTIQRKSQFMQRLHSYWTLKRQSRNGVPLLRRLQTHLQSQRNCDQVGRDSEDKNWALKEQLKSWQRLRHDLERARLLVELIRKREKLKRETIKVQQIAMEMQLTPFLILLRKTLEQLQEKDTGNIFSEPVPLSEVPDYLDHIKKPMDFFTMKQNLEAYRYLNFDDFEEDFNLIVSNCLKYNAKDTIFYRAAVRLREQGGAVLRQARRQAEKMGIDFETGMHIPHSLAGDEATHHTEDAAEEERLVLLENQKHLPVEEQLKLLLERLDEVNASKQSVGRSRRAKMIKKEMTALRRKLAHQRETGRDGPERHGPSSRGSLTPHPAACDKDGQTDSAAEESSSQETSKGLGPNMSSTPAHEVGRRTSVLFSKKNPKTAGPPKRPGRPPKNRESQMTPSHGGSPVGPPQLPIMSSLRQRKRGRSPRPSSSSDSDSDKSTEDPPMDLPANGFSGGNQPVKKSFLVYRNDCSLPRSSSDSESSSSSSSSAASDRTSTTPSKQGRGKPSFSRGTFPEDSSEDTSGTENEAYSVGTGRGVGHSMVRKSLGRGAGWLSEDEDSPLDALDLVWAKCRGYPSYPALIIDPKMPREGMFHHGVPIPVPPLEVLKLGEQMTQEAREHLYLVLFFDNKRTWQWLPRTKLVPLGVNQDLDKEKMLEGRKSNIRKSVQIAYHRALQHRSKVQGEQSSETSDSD

[18] = target: Bromodomain testis-specific protein (Homo sapiens) (UniProt Q58F21); assay: Inhibition of human partial length BRDT BD2 (K250 to E382 residues) expressed in bacterial expression system assessed as residual activity at 500 nM relative to control by BROMOscan assay
[19] = test system: Rattus norvegicus; assay: AUCinfinity in rat at 20 mg/kg, po; assay type: ADME, organism-based; set-up: dose 20 mg/kg, time infinity, route oral; details: in vivo; outline: as §2
[20] = Cell cycle arrest in human TY82 cells assessed as accumulation at sub-G1 phase at 10 uM after 24 hrs by DAPI staining based assay (reference value: 6%); assay type: functional
[21] = target: CREB-binding protein (Homo sapiens) (UniProt Q92793); assay: Inhibition of human partial length CREBBP (R1081 to G1197 residues) expressed in bacterial expression system assessed as residual activity at 500 nM relative to control by BROMOscan assay
[22] = target: Bromodomain adjacent to zinc finger domain protein 2A (Homo sapiens) (UniProt Q9UIF9); assay: Inhibition of human partial length BAZ2A (M1792 to L1905 residues) expressed in bacterial expression system assessed as residual activity at 500 nM relative to control by BROMOscan assay
Bromodomain adjacent to zinc finger domain protein 2A (Homo sapiens), sequence (Q9UIF9 whole entry, the tested form may be a part): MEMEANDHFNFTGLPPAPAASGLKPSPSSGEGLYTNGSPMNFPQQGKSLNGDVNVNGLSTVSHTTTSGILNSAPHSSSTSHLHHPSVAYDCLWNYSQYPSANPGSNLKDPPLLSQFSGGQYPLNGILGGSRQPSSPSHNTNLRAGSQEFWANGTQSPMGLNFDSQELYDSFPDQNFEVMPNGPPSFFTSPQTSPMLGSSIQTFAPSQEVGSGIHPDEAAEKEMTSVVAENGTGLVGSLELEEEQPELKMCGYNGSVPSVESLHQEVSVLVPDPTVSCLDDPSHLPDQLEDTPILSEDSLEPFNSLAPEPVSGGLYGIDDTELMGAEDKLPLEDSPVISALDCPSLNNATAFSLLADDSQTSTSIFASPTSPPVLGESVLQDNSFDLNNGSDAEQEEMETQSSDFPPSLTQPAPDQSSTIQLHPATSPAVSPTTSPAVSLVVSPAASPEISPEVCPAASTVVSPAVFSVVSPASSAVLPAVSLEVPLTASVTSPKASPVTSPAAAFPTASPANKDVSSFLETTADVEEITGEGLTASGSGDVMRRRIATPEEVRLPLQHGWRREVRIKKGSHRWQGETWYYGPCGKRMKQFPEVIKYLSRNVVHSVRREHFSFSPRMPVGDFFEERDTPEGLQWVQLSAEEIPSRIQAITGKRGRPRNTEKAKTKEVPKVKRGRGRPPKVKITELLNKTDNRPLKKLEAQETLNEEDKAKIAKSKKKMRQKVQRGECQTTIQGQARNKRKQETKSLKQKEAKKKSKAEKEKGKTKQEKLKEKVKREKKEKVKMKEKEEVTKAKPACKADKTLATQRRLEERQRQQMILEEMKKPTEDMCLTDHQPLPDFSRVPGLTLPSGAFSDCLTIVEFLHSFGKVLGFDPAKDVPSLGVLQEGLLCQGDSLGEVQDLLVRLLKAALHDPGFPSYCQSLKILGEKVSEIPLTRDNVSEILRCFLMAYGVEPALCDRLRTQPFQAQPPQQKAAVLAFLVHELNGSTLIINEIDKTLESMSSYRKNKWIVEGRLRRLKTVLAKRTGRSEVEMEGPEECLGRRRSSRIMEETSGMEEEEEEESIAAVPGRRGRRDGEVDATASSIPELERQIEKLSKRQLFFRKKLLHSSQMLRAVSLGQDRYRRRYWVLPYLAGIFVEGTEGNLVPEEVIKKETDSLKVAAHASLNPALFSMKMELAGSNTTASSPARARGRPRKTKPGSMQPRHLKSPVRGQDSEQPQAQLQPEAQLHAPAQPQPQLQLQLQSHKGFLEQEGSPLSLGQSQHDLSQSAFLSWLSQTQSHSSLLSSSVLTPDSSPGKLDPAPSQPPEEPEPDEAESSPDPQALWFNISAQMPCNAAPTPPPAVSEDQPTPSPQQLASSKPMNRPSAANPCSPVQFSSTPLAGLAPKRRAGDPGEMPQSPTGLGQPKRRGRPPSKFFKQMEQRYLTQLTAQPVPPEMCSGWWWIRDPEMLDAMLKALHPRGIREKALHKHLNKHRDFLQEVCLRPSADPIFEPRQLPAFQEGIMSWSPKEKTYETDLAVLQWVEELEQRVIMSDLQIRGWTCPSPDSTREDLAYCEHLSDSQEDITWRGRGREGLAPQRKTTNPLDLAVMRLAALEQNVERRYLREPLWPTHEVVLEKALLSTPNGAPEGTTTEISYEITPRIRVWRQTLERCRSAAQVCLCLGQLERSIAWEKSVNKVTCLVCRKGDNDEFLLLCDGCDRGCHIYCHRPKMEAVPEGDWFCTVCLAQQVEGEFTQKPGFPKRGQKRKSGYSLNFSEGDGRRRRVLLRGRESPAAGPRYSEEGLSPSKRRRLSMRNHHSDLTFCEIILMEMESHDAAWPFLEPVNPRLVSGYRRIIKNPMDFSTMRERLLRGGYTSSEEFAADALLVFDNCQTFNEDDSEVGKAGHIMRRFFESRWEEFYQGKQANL

[23] = Cell cycle arrest in human TY82 cells assessed as accumulation at sub-G1 phase at 1 uM after 24 hrs by DAPI staining based assay (reference value: 6%); assay type: functional
[24] = Cell cycle arrest in human TY82 cells assessed as accumulation at G1 phase at 1 uM after 24 hrs by DAPI staining based assay (reference value: 73%); assay type: functional
[25] = target: Bromodomain-containing protein 2 (Homo sapiens) (UniProt P25440); assay: Inhibition of human partial length BRD2 BD1 (K71 to N194 residues) expressed in bacterial expression system assessed as residual activity at 500 nM relative to control by BROMOscan assay
Bromodomain-containing protein 2 (Homo sapiens), sequence (P25440 whole entry, looked up, the tested form may be a part): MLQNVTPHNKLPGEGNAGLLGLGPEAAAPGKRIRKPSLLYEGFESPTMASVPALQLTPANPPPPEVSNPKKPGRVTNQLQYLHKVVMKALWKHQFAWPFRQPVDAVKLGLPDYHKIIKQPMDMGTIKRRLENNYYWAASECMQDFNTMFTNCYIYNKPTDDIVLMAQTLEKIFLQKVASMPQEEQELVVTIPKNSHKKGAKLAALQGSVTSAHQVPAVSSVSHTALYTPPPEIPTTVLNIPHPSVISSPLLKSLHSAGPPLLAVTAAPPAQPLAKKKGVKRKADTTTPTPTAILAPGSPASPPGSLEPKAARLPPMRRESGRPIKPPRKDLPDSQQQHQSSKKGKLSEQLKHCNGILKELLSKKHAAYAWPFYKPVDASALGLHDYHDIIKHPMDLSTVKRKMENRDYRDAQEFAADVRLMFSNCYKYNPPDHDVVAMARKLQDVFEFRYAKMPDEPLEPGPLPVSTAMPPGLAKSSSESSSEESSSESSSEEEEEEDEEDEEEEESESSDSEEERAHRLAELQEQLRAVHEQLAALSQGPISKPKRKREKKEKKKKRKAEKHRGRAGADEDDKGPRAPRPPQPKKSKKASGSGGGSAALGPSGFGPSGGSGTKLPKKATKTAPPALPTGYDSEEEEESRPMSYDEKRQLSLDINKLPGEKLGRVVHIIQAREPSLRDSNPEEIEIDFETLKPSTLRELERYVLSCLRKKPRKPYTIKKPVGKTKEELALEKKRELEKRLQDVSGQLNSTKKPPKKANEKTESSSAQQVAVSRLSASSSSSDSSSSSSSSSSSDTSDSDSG

[26] = target: Bromodomain-containing protein 2 (Homo sapiens) (UniProt P25440); assay: Inhibition of human partial length BRD2 BD2 (E348 to D455 residues) expressed in bacterial expression system assessed as residual activity at 500 nM relative to control by BROMOscan assay
[27] = target: T1, Bromodomain-containing protein 4; assay: Binding affinity to BRD4 BD2 (unknown origin)
[28] = Cell cycle arrest in human TY82 cells assessed as accumulation at G1 phase at 10 uM after 24 hrs by DAPI staining based assay (reference value: 73%); assay type: functional
[29] = Stability in rat liver microsomes assessed as parent compound remaining after 30 mins; assay type: ADME, microsome; details: read-out: Stability; outline: as §1

Cc1nnc2c(Nc3cccc(CNC(=O)C(C)C)c3)nc3ccccc3n12
Activity [1]: 4%
remaining at 0.5 h [2]: 92%
Activity [3]: 61%
Activity [4]: 6%
Tmax [5]: 1.3 h
Activity [6]: 30%
AUC(0-t) [7]: 20600 ng·h/mL
Activity [8]: 4%
Activity [9]: 2%
Activity [10]: 100%
Activity [11]: 80%
inhibition [12]: Dose-dependent effect
Activity [13]: 100%
Activity [14]: 90%
t1/2 [15]: 3 h
Activity [16]: 17%
Activity [17]: 37%
Activity [18]: 14%
AUC [19]: 25300 ng·h/mL
Activity [20]: 5%
Activity [21]: 87%
Activity [22]: 85%
Activity [23]: 5%
Activity [24]: 81%
Activity [25]: 11%
Activity [26]: 19%
Kd [27]: 9 nM
Activity [28]: 88%
remaining at 0.5 h [29]: 5%
